Data on 36 compounds can be found in ChEMBL document CHEMBL1129408, “Development of novel, potent, and selective dopamine reuptake inhibitors through alteration of the piperazine ring of 1-[2-(diphenylmethoxy)ethyl]-and 1-[2-[bis(4-fluorophenyl)methoxy]ethyl]-4-(3-phenylpropyl)piperazines (GBR 12935 and GBR 12909)” (J Med Chem, 1996).

Structures are written as SMILES. pIC50: −log10 of the molar value.

Experiment [1] concerns the target Sodium-dependent serotonin transporter (Rattus norvegicus, UniProt P31652). Briefly: Inhibition of [3H]5-HT reuptake at rat serotonin transporter. In short, it runs like this:
(§1)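 Uptake into synaptosomes in Krebs-phosphate buffer, pH 7.4, with ascorbic acid 1 mg/mL and pargyline 50 µM. Final tracer was 5 nM [3H]DA or 2 nM [3H]5HT. Incubated at 25 °C for 15 min (DA) or 30 min (5HT), then filtered and filter tritium counted. IC50 derived.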

Experiment [2] concerns the target T1, Sodium-dependent dopamine transporter (Rattus norvegicus, UniProt P23977). Briefly: Binding affinity against dopamine transporter using radioligand as [3H]GBR 12935. In short, it runs like this:
(§2)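 DAT binding by displacement of 2 nM [3H]GBR 12935 or 0.01 nM [125I]RTI 55. Drugs were in 55.2 mM sodium phosphate buffer, pH 7.4, with 1 mg/mL BSA; radioligand was in the same buffer with chymostatin, leupeptin, EDTA and EGTA. Incubated in triplicate for 18-24 h at 4 °C to equilibrium, then filtered over polyethylenimine-presoaked GF/B filters. IC50 derived.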

Experiment [3] has as its target T1, Sodium-dependent dopamine transporter. The experiment is described as follows: Inhibition of dopamine DA reuptake. In short, it runs like this:
as §1

The target of experiment [4] is Monoamine transporters; serotonin & dopamine (Rattus norvegicus) (UniProt P31652+P23977). Briefly: Ratio of binding affinities of Serotonin transporter vs Dopamine transporter reuptake. The class given is protein assay. In short, it runs like this:
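Ratio is the IC50 for [3H]5HT reuptake over the IC50 for [3H]DA reuptake. Both were measured in synaptosomes at 25 °C: 2 nM [3H]5HT for 30 min and 5 nM [3H]DA for 15 min, in Krebs-phosphate buffer, pH 7.4, with pargyline and ascorbic acid.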

Experiment [5] addresses T1, Sodium-dependent dopamine transporter. Briefly: Binding against Dopamine transporter using radioligand as [3H]GBR 12935.
Experiment [6] shares this target. The experiment is described as follows: Compound was tested for binding against Dopamine transporter using radioligand as […].
Experiment [7] is described as follows: Ratio of receptor binding affinities of [3H]5-HT vs [125I]-RTI 55 uptake.
For experiment [8], the target named is T1, Sodium-dependent dopamine transporter. Briefly: Compound was tested for binding affinity against dopamine transporter using radioligand as [3H]-RTI 55. The gist of the method: as §2

T1 sequence (P23977 whole entry): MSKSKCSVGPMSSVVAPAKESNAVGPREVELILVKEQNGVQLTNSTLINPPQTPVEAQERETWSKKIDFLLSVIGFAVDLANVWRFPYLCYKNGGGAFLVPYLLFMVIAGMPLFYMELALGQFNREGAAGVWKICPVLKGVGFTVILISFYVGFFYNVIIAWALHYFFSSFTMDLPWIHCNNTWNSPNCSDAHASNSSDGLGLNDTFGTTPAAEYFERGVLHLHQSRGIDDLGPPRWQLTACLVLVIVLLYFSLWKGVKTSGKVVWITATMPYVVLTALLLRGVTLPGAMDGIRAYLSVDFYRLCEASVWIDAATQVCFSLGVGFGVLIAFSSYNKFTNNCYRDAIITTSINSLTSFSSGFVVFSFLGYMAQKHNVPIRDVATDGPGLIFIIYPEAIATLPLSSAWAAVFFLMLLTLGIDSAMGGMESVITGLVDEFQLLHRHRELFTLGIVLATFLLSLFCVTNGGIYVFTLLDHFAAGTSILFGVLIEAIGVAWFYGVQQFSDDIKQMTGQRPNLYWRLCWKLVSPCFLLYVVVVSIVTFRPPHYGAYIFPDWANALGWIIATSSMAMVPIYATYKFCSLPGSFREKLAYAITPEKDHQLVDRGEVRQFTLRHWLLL
Monoamine transporters; serotonin & dopamine (Rattus norvegicus), sequence (P23977 whole entry, looked up): as the sequence (P23977 whole entry) above
Monoamine transporters; serotonin & dopamine (Rattus norvegicus), sequence (P31652 whole entry, looked up): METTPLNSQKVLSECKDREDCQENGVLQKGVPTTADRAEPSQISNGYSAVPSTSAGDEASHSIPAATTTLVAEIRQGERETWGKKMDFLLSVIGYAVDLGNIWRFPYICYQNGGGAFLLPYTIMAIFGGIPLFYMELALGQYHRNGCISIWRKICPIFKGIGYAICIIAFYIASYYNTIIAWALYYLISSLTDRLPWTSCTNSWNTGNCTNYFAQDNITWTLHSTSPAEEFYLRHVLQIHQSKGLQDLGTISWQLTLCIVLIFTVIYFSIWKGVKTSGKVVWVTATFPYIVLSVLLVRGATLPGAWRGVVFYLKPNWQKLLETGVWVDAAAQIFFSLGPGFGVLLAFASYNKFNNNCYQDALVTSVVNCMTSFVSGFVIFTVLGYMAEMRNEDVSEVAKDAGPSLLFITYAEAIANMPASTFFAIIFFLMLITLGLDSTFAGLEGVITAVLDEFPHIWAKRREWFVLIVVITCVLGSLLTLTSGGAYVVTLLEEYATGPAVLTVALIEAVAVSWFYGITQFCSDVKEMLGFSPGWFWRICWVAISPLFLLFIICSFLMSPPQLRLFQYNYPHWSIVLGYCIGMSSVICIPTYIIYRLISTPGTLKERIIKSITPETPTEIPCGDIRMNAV
Sodium-dependent serotonin transporter, sequence (P31652 whole entry): as the sequence (P31652 whole entry, looked up) above

For the compound `CN(CCCc1ccccc1)CCN(C)CCOC(c1ccccc1)c1ccccc1`, the pIC50 in experiment [1] is 5.61; in experiment [2], 7.57.

On to `c1ccc(CCCN2CCN(CCCc3ccccc3)CC2)cc1`, for which the pIC50 was 5.87 in experiment [1], 5.79 in experiment [3] and 5.11 in experiment [5]. Besides, in experiment [4], the Ratio was determined as 0.2.

On to `C[C@@H]1CN(CCOC(c2ccc(F)cc2)c2ccc(F)cc2)[C@@H](C)CN1CCCc1ccccc1`, for which the pIC50 is 6.34 in experiment [1], 7.82 in experiment [3] and 7.40 in experiment [5]. Besides, the Ratio in experiment [4] came out at 31.

Regarding `c1ccc(C(OCCN2CCN(CCOC(c3ccccc3)c3ccccc3)CC2)c2ccccc2)cc1`, the pIC50 in experiment [1] is 5.77; in experiment [3] it was 7.92; in experiment [6], 8.80; in experiment [5], 8.03. In addition, the figures for the Ratio in experiment [4] and in experiment [7] were 1.3 and 7.5, respectively.

On to `c1ccc(C(OCCN2CCNCC2)c2ccccc2)cc1`, for which the pIC50 is 5.02 in experiment [1], 6.91 in experiment [3] and 6.96 in experiment [2]. Besides, the Ratio in experiment [4] was found to be 1.1.

With `Fc1ccc(C(OCCN2CCCN(CCCc3ccccc3)CC2)c2ccc(F)cc2)cc1`, the pIC50 in experiment [1] was 6.95; in experiment [3] it was 8.47; in experiment [5], 8.36. Also, the Ratio in experiment [4] was found to be 33.

As for `c1ccc(CCCN2CCCN(CCOC(c3ccccc3)c3ccccc3)CC2)cc1`, the pIC50 in experiment [1] was 4.47; in experiment [3] it was 8.14; in experiment [2], 8.10. In experiment [4], the Ratio turned out to be 4740.

With `c1ccc(CCCNC[C@H]2CCCN2CCOC(c2ccccc2)c2ccccc2)cc1`, the pIC50 in experiment [1] was 5.49; in experiment [3], 6.90; in experiment [2], 6.13. Also, the Ratio in experiment [4] turned out to be 25.

Take `CC1(C)CN(CCCc2ccccc2)CCN(CCOC(c2ccccc2)c2ccccc2)C1`: the values for the pIC50 in experiment [1], in experiment [3] and in experiment [2] were 5.50, 7.06 and 6.54, respectively. Moreover, in experiment [4], the Ratio is 36.

Turning to `c1ccc(CCCN2CCCCN(CCOC(c3ccccc3)c3ccccc3)CC2)cc1`, the values for the pIC50 in experiment [1], in experiment [3] and in experiment [2] were 5.80, 7.03 and 6.06, respectively. The Ratio in experiment [4] was found to be 17.

For the compound `c1ccc(C(OCCN2CCCNCC2)c2ccccc2)cc1`, the figures for the pIC50 in experiment [1], in experiment [3] and in experiment [2] were 4.84, 6.19 and 5.87, respectively. In addition, in experiment [4], the Ratio came out at 22.

Take `CC(C)(CNCCCc1ccccc1)CNCCOC(c1ccccc1)c1ccccc1`: the pIC50 in experiment [1] is 5.72; in experiment [3], 7.08; in experiment [2], 6.77. The Ratio in experiment [4] worked out at 23.

Regarding `CC(C)(CN)CNCCOC(c1ccccc1)c1ccccc1`, the pIC50 in experiment [1] was less than 5.00; in experiment [3], 6.34; in experiment [2] it was 5.84.

On to `C[C@@H]1CN(CCOC(c2ccccc2)c2ccccc2)[C@@H](C)CN1CCOC(c1ccccc1)c1ccccc1`, for which the pIC50 in experiment [1] is 5.21; in experiment [3], 7.46; in experiment [2], 7.48. In addition, in experiment [4], the Ratio worked out at 1.1.

On to `C[C@@H]1CN(CCOC(c2ccc(F)cc2)c2ccc(F)cc2)[C@@H](C)CN1CCOC(c1ccc(F)cc1)c1ccc(F)cc1`, for which the pIC50 is 5.37 in experiment [1], 7.07 in experiment [3] and 7.44 in experiment [2]. Besides, the Ratio in experiment [4] amounted to 2.4.

For `c1ccc(CCCN2CCNCC2)cc1`, the pIC50 in experiment [1] was 6.44; in experiment [3], less than 4.52; in experiment [5] it was less than 4.52.

Regarding `Fc1ccc(C(OCCN2CCC[C@H]2CNCCCc2ccccc2)c2ccc(F)cc2)cc1`, the results for the pIC50 in experiment [1], in experiment [3] and in experiment [5] were 4.70, 7.54 and 6.98, respectively. For the same compound, the Ratio in experiment [4] came to 693.

With `C[C@@H]1CN(CCOC(c2ccccc2)c2ccccc2)[C@@H](C)CN1CCCc1ccccc1`, the results for the pIC50 in experiment [1] and in experiment [5] were 5.76 and 7.68, respectively.

In the case of `Oc1cccc(CCCNC[C@@H]2CCCN2CCOC(c2ccccc2)c2ccccc2)c1`, the pIC50 was 6.07 in experiment [1], 7.51 in experiment [3] and 6.65 in experiment [2]. In addition, the Ratio in experiment [4] worked out at 28.

For `C[C@@H]1CN(CCCc2ccccc2)[C@@H](C)CN1`, the pIC50 in experiment [1] was 4.91; in experiment [3], less than 4.52; in experiment [5] it was less than 4.52.

Take `Fc1ccc(C(OCCN2CCN(CCOC(c3ccc(F)cc3)c3ccc(F)cc3)CC2)c2ccc(F)cc2)cc1`: the pIC50 is 6.56 in experiment [1], 7.40 in experiment [3], 8.96 in experiment [6] and 8.14 in experiment [5]. Moreover, the Ratio came to 5.5 in experiment [4] and 36.4 in experiment [7].

As for `C[C@@H]1CN(CCCc2ccccc2)[C@@H](C)CN1CCCc1ccccc1`, the pIC50 in experiment [1] was 5.60; in experiment [3], 5.88; in experiment [2] it was 5.00. Also, the Ratio in experiment [4] was 0.1.

Turning to `C[C@@H]1CN(CCOC(c2ccc(F)cc2)c2ccc(F)cc2)[C@@H](C)CN1C/C=C/c1ccccc1`, the pIC50 was 5.93 in experiment [1], 7.55 in experiment [3] and 7.64 in experiment [5]. Further, in experiment [4], the Ratio worked out at 42.

For the compound `C[C@@H]1CN(CCOC(c2ccc(F)cc2)c2ccc(F)cc2)[C@@H](C)CN1`, the pIC50 in experiment [1] is 5.05; in experiment [3], 7.52; in experiment [2], 6.97; in experiment [8], 7.36. The Ratio in experiment [4] was 298.

Consider `CNCCN(C)CCOC(c1ccccc1)c1ccccc1`, for which the pIC50 in experiment [1] was less than 5.00; in experiment [3] it was 6.26; in experiment [2] it was 6.08.

Turning to `Fc1ccc(C(OCCN2CCCNCC2)c2ccc(F)cc2)cc1`, the pIC50 in experiment [1] was 5.68; in experiment [3] it was 7.77; in experiment [2], 6.84. For the same compound, the Ratio in experiment [4] was found to be 122.

Regarding `Fc1ccc(C(OCCN2CCCN(C/C=C/c3ccccc3)CC2)c2ccc(F)cc2)cc1`, the pIC50 in experiment [1] was 6.63; in experiment [3], 8.47; in experiment [5], 8.59. In addition, the Ratio in experiment [4] was 69.

Take `c1ccc(CCCNCCCCNCCOC(c2ccccc2)c2ccccc2)cc1`: the pIC50 was 6.42 in experiment [1], 7.46 in experiment [3] and 7.10 in experiment [5]. Moreover, the Ratio in experiment [4] amounted to 11.

Take `c1ccc(CCCN2CCCCC(NCCOC(c3ccccc3)c3ccccc3)C2)cc1` (centres undefined): the pIC50 in experiment [1] was 5.54; in experiment [3], 7.24; in experiment [2] it was 7.13. Moreover, in experiment [4], the Ratio worked out at 50.

Turning to `NCCCCNCCOC(c1ccccc1)c1ccccc1`, the pIC50 in experiment [1] is 5.17; in experiment [2], 5.01.

For the compound `c1ccc(CCCNC[C@@H]2CCCN2CCOC(c2ccccc2)c2ccccc2)cc1`, the pIC50 is 6.01 in experiment [1], 9.15 in experiment [3] and 8.29 in experiment [2]. In addition, in experiment [4], the Ratio amounted to 1410.

Turning to `Fc1ccc(C(OCCN2CCNCC2)c2ccc(F)cc2)cc1`, the pIC50 in experiment [1] is 5.85; in experiment [3], 7.15; in experiment [5], 6.98. Moreover, the Ratio in experiment [4] is 0.7.

As to `C[C@@H]1CN(CCOC(c2ccccc2)c2ccccc2)[C@@H](C)CN1C/C=C/c1ccccc1`, the pIC50 in experiment [1] is 5.57; in experiment [3] it was 7.70; in experiment [2], 6.99. Further, in experiment [4], the Ratio was determined as 134.

For the compound `C[C@@H]1CN(CCOC(c2ccccc2)c2ccccc2)[C@@H](C)CN1`, the pIC50 in experiment [1] is 4.60; in experiment [3] it was 6.86; in experiment [2], 6.00. Further, in experiment [4], the Ratio is 183.

In the case of `C(=C\c1ccccc1)/CN1CCCN(CCOC(c2ccccc2)c2ccccc2)CC1`, the pIC50 in experiment [1] was 6.30; in experiment [3], 9.22; in experiment [2], 8.07. Further, the Ratio in experiment [4] is 838.

On to `c1ccc(CCCNC2CCCCN(CCOC(c3ccccc3)c3ccccc3)C2)cc1` (centres undefined), for which the pIC50 in experiment [1] was 5.83; in experiment [3], 8.03; in experiment [2], 7.70. The Ratio in experiment [4] came to 159.
